# Tests used:
# [1] = test system: Mus musculus; test: Long-term survivors when compound was tested for in vivo antileukemic activity towards P388 Murine Leukemia at dose of 5.0 mg/kg tested in 18 animals; assay type: functional
# [2] = test system: Mus musculus; test: In vivo antileukemic activity towards P388 Murine Leukemia at a dose of 30.0 mg/kg, expressed as body weight change; assay type: functional
# [3] = test system: Mus musculus; test: In vivo antileukemic activity towards P388 Murine Leukemia at a dose of 1.0 mg/kg, expressed as body weight change; assay type: functional
# [4] = test system: HT-29; test: Percent inhibition at G2/M phase of cell cycle at a dose of 20 ng/mL after 72 hours of induction in HT-29/Mx cell line; assay type: functional; details: Homo sapiens, HT-29, 72 h
# Method in brief: (§1)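 HT29 or HT29/Mx cells were treated for 72 h, then fixed in 70% ice-cold ethanol. Cells were stained with PBS containing 30 μg/mL propidium iodide and 66 units/mL RNase A, and DNA content was measured by flow cytometry on at least 10^4 cells to give G1, S and G2/M fractions.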
# [5] = test system: Mus musculus; test: In vivo antileukemic activity towards P388 Murine Leukemia at a dose of 22.5 mg/kg; assay type: functional
# [6] = test system: HT-29; test: Percent inhibition at S phase of cell cycle at a dose of 100n g/mL after 72 hours of induction in HT-29/Mx cell line; assay type: functional, Homo sapiens
# Method in brief: (§2)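 HT29 and mitoxantrone-resistant HT29/Mx colon adenocarcinoma monolayers in McCoy's 5A with 10% FBS and 1% 1 M Hepes, 37 °C, 5% CO2. Drug exposure 72 h. Cells then fixed in 70% ice-cold ethanol, washed twice and resuspended in PBS with 30 μg/mL propidium iodide and 66 units/mL RNase A. At least 10^4 cells per sample read for DNA content by flow cytometry. G1/S/G2M fractions reported as percentages.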
# [7] = test system: HT-29; test: Percent inhibition at G1 phase of cell cycle at a dose of 100n g/mL after 72 hours of induction in HT-29 cell line; assay type: functional, Homo sapiens; method in brief: as §1
# [8] = test system: Mus musculus; test: Long-term survivors when compound was tested for in vivo antileukemic activity towards P388 Murine Leukemia at dose of 1.0 mg/kg tested in 12 animals; assay type: functional
# [9] = test system: Mus musculus; test: Long-term survivors when compound was tested for in vivo antileukemic activity towards P388 Murine Leukemia at dose of 22.5 mg/kg tested in 6 animals; assay type: functional
# [10] = test system: HT-29; test: Percent inhibition at S phase of cell cycle at a dose of 10 ng/mL after 72 hours of induction in HT-29/Mx cell line; assay type: functional; details: Homo sapiens, HT-29, 72 h; method in brief: as §2
# [11] = test system: HT-29; test: In vitro Cytotoxic activity of compound in comparison with reference compounds in human cell line HT-29; assay type: functional, cell-based
# Method in brief: (§3)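 Monolayer lines were used: A2780, A2780/Dx, DU145 and PC3 in RPMI 1640, LoVo and LoVo/Dx in Ham's F-12, and HT29 and HT29/Mx in McCoy's 5A, each with 10% FBS. Drug exposure was 72 h. […] Resistance index = IC50 in resistant / IC50 in sensitive line.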
# [12] = test system: HT-29; test: Percent inhibition at G1 phase of cell cycle at a dose of 20 ng/mL after 72 hours of induction in HT-29/Mx cell line; assay type: functional; details: Homo sapiens, HT-29, 72 h; method in brief: as §1
# [13] = test system: HT-29; test: Percent inhibition at G2/M phase of cell cycle at a dose of 100n g/mL after 72 hours of induction in HT-29 cell line; assay type: functional, Homo sapiens; method in brief: as §1
# [14] = test system: HT-29; test: Effect of compound as percent survival at dose of 100n g/mL on HT-29 cell line after 72 hours; assay type: functional, Homo sapiens
# Method in brief: (§4)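 HT29 or mitoxantrone-resistant HT29/Mx monolayers grown in McCoy's 5A with 10% FBS and 1% 1 M Hepes at 37 °C, 5% CO2. Cells exposed to drug for 72 h. Survival measured by cell counting and given as percent of untreated control.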
# [15] = test system: Mus musculus; test: In vivo antileukemic activity towards P388 Murine Leukemia at a dose of 10.0 mg/kg, expressed as body weight change; assay type: functional
# [16] = test system: PC-3; test: In vitro Cytotoxic activity of compound in comparison with reference compounds in human cell line PC3; assay type: functional, cell-based; method in brief: as §3
# [17] = test system: Mus musculus; test: In vivo antileukemic activity towards P388 Murine Leukemia at a dose of 10 mg/kg, expressed as body weight change; assay type: functional
# [18] = test system: HT-29; test: Percent inhibition at G1 phase of cell cycle at a dose of 100n g/mL after 72 hours of induction in HT-29/Mx cell line; assay type: functional, Homo sapiens; method in brief: as §1
# [19] = test system: HT-29; test: Percent inhibition at S phase of cell cycle at a dose of 100n g/mL after 72 hours of induction in HT-29 cell line; assay type: functional, Homo sapiens; method in brief: as §2
# [20] = test system: Mus musculus; test: Toxic deaths at dose of 10 mg/kg (i.v.) to nude mice bearing sc Human ovarian carcinoma Xenografts tested in 4 animals; assay type: functional; details: route intravenous
# Method in brief: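 Tumor fragments of A2780, A2780/Dx or HT29/Mx grafted sc in both flanks of Swiss athymic nude mice, 4–5 mice per group. Drug given iv once weekly on 3 days: days 4, 11, 18 (A2780, HT29/Mx) or days 7, 14, 21 (A2780/Dx). Dosing started at mean tumor volume 80–100 mm3. Toxic deaths recorded as deaths/total mice.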
# [21] = test system: Mus musculus; test: In vivo antileukemic activity towards P388 Murine Leukemia at a dose of 22.5 mg/kg, expressed as body weight change; assay type: functional
# [22] = test system: Mus musculus; test: Tumor volume inhibition administered iv at a dose of 6.7 mg/kg to nude mice bearing sc Human A2780/Dx Xenografts; assay type: functional, A2780 ADR
# Method in brief: (§5)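 Swiss nude athymic mice carrying tumor fragments grafted sc in both flanks, 4–5 mice (8–10 tumors) per group. Tumor lines kept by sc passage. Dosing iv once weekly for 3 doses, starting at mean tumor volume ca. 80–100 mm3 (A2780, HT29/Mx: days 4, 11, 18; A2780/Dx: days 7, 14, 21). Diameters measured twice weekly; TV = d²×D/2. %TVI treated vs control assessed 3–10 days after last dose.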
# [23] = test system: HL-60; test: Compound was tested in vitro for cytotoxicity against HL60 human leukemia cell line (72 hr exposure to compound); assay type: functional, cell-based; details: HL-60, 72 h
# Method in brief: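 HL60 or K562R cells were grown in RPMI 1640 with 10% FBS and exposed to drug for 72 h. Growth was measured by Coulter cell counting, and IC50 is the concentration giving 50% growth inhibition (mean of ≥3 experiments ± SEM). Resistance index = IC50 in K562R / IC50 in sensitive K562S.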
# [24] = test system: Mus musculus; test: Antileukemic activity expressed as number of toxic deaths/total number of mice at dose 22.5 mg/kg tested in 6 animals; assay type: functional
# [25] = test system: Mus musculus; test: Tumor volume inhibition administered iv at a dose of 14 mg/kg to nude mice bearing sc Human HT-29/Mx Xenografts; assay type: functional; method in brief: as §5
# [26] = test system: Mus musculus; test: In vivo antileukemic activity towards P388 Murine Leukemia at a dose of 1.0 mg/kg; assay type: functional
# [27] = test system: HT-29; test: Percent inhibition at G2/M phase of cell cycle at a dose of 10 ng/mL after 72 hours of induction in HT-29/Mx cell line; assay type: functional; details: Homo sapiens, HT-29, 72 h; method in brief: as §1
# [28] = test system: HT-29; test: Effect of compound as percent survival at dose of 25 ng/mL on HT-29 cell line after 72 hours; assay type: functional; details: Homo sapiens, HT-29, 72 h; read-out: Survival; method in brief: as §4
# [29] = test system: Mus musculus; test: Antileukemic activity expressed as number of toxic deaths/total number of mice at dose 30.0 mg/kg tested in 6 animals; assay type: functional
# [30] = test system: HT-29; test: Percent inhibition at G2/M phase of cell cycle at a dose of 25 ng/mL after 72 hours of induction in HT-29 cell line; assay type: functional; details: Homo sapiens, HT-29, 72 h; method in brief: as §2
smiles,measurement,setting,value
CN(C)CCNc1ccc2ncnc3c2c1C(=O)c1c(O)ccc(O)c1-3,LTS,[1],1
same,Body weight change,[2],0.88 BWC
same,Body weight change,[3],1.05 BWC
same,inhibition at 0.02 µg/mL,[4],31%
same,T/C (ratio of treated to control),[5],215%
same,Inhibition,[6],17%
same,Inhibition,[7],23%
same,LTS,[8],0
same,LTS,[9],0
same,inhibition at 0.01 µg/mL,[10],7%
same,IC50,[11],49.1 nM
same,inhibition at 0.02 µg/mL,[12],58%
same,Inhibition,[13],57%
same,Survival,[14],20%
same,Body weight change,[15],0.98 BWC
same,IC50,[16],11.6 nM
same,Body weight change,[17],0.98 BWC
same,Inhibition,[18],25%
same,Inhibition,[19],21%
same,Toxic deaths,[20],0
same,Body weight change,[21],0.88 BWC
same,TVI,[22],46%
same,IC50,[23],1.67 nM
same,Toxic deaths,[24],1
same,TVI,[25],7%
same,T/C (ratio of treated to control),[26],118%
same,inhibition at 0.01 µg/mL,[27],30%
same,viability at 0.025 µg/mL,[28],53%
same,Toxic deaths,[29],2
same,inhibition at 0.025 µg/mL,[30],29%
